Laboratory results published in ChEMBL document CHEMBL2046328, “Structure-based design of rhodanine-based acylsulfonamide derivatives as antagonists of the anti-apoptotic Bcl-2 protein” (Bioorg Med Chem, 2012).
Values after ≈ are worked out from the molar mass of the structure shown.

Experiments:
[1] = Antiproliferative activity against mouse B16/F10 cells after 48 hrs by MTT assay; assay type: functional, cell-based; conditions: B16-F10, 48 h
Summary of the method: (§1)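 Cells were seeded at 7×10^3 per well and grown 24 h, then exposed to compounds for 48 h. MTT was added for 6 h, followed by 10% SDS in 0.01 N HCl for 4 h at 37 °C, and absorbance was read at 570 nm. Survival is expressed relative to untreated cells. IC50 came from 6-well replicates in at least two independent experiments.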

[2] = Inhibition of FAM-Bak-BH3 binding to human N-terminal His6-tagged Bcl2 isoform 2 after 4 hrs by fluorescence polarization assay
[3] = test system: HepG2; test: Antiproliferative activity against human HepG2 cells after 48 hrs by MTT assay; assay type: functional, cell-based; conditions: HepG2, 48 h; summary of the method: as §1
[4] = test system: PC-3; test: Antiproliferative activity against human PC3 cells after 48 hrs by MTT assay; assay type: functional, cell-based; conditions: PC-3, 48 h; summary of the method: as §1

Row | Structure (SMILES) | IC50 [1] [µg/mL] | Ki [2] [nM] | IC50 [3] [µg/mL] | IC50 [4] [µg/mL]
1 | COc1ccc(/C=C2\SC(N[C@H](C(=O)NS(=O)(=O)c3ccc(C)cc3)C(C)C)=NC2=O)cc1 | 11.6 (≈ 23.8 µM) | 672 | 12.8 (≈ 26.2 µM) | 20.3 (≈ 41.6 µM)
2 | Cc1ccc(S(=O)(=O)NC(=O)[C@H](CC(C)C)NC2=NC(=O)/C(=C/c3ccccc3F)S2)cc1 | 11.3 (≈ 23.1 µM) | – | 16.4 (≈ 33.6 µM) | 15.3 (≈ 31.3 µM)
3 | Cc1ccc(S(=O)(=O)NC(=O)[C@H](Cc2ccccc2)NC2=NC(=O)/C(=C/c3ccccc3F)S2)cc1 | 11.9 (≈ 22.7 µM) | – | 18.7 (≈ 35.8 µM) | 22.1 (≈ 42.1 µM)
4 | Cc1ccc(S(=O)(=O)NC(=O)[C@H](CC(C)C)NC2=NC(=O)/C(=C/c3cccc(Cl)c3)S2)cc1 | 13.4 (≈ 26.4 µM) | – | 16.5 (≈ 32.6 µM) | 16.8 (≈ 33.1 µM)
5 | Cc1ccc(S(=O)(=O)NC(=O)[C@H](CC(C)C)NC2=NC(=O)/C(=C/c3ccccc3Cl)S2)cc1 | 8.52 (≈ 16.8 µM) | – | 13.3 (≈ 26.4 µM) | 15.6 (≈ 30.8 µM)
6 | Cc1ccc(S(=O)(=O)NC(=O)[C@H](Cc2ccccc2)NC2=NC(=O)/C(=C/c3ccccc3Cl)S2)cc1 | 12.2 (≈ 22.6 µM) | 20 | 21 (≈ 38.9 µM) | 16 (≈ 29.6 µM)
7 | Cc1ccc(S(=O)(=O)NC(=O)[C@@H](NC2=NC(=O)/C(=C/c3ccccc3Cl)S2)C(C)C)cc1 | 8.8 (≈ 17.9 µM) | 25 | 21.2 (≈ 43.2 µM) | 11.9 (≈ 24.1 µM)
8 | Cc1ccc(S(=O)(=O)NC(=O)[C@@H](NC2=NC(=O)/C(=C/c3ccccc3)S2)C(C)C)cc1 | 7.46 (≈ 16.3 µM) | 3010 | 18.2 (≈ 39.8 µM) | 11.9 (≈ 26 µM)
9 | Cc1ccc(S(=O)(=O)NC(=O)[C@H](Cc2ccccc2)NC2=NC(=O)/C(=C/c3ccc(-c4ccccc4)cc3)S2)cc1 | 12.5 (≈ 21.6 µM) | 310 | 16.6 (≈ 28.5 µM) | 16.4 (≈ 28.1 µM)
10 | COc1ccccc1/C=C1\SC(N[C@H](C(=O)NS(=O)(=O)c2ccc(C)cc2)C(C)C)=NC1=O | 13.5 (≈ 27.7 µM) | – | 20.2 (≈ 41.4 µM) | 15 (≈ 30.8 µM)
11 | Cc1cc2c(C(C)C)c(O)c(O)c(C=O)c2c(O)c1-c1c(C)cc2c(C(C)C)c(O)c(O)c(C=O)c2c1O [GOSSYPOL] | 5.56 (≈ 10.7 µM) | 334 | 10.2 (≈ 19.6 µM) | 6.71 (≈ 12.9 µM)
